Compound activity as filed in PubChem.
Compounds with a hit are over-represented: about 1.7% of the library has one in this group of screens.
Scp-1 inhibitor: inhibitors of human Scp-1 phosphatase; Recombinant Scp1, phosphopeptide, malachite green phosphate absorbance; actives 0.88% (n = 340,000); inhibition, % at 20 µM; AID 493091; Q9GZU7;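 active = inhibition above about 50% at 20 µM, limit read from the data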
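System: truncated SCP-1 phosphatase (76-261aa); medium: Tris acetate buffer pH 5.5 with MgCl2 and Tween-20; incubation: 45 min room-temperature reaction, 5 min colour, 30 min stabiliser; compound: single 20 µM dose, 1% DMSO; reagent: Phosphorylated 17-residue peptide substrate; read-out: % inhibition at 20 µM; technique: colorimetric free-phosphate detection, absorbance 630 nm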
LMPTP block: LMPTP (human) inhibition; P24666; recombinant LMPTP-A, OMFP fluorogenic substrate, fluorescence intensity; inhibition, % at 20 µM; actives 0.22% (n = 360,000); AID 651560;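 active = compounds that cut the enzyme signal by at least half of the control window in the single-dose screen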
Target sequence (P24666 whole entry, looked up): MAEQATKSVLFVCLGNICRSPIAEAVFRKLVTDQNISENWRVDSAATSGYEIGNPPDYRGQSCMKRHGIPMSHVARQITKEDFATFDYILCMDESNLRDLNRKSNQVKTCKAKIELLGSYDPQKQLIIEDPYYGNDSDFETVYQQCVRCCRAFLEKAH
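Test system – LMPTP-A enzyme · Amount – LMPTP-A at 0.625 nM final in the reaction · Buffer or medium – Bis-Tris pH 6.0, DTT, detergent · Reagent – OMFP 400 µM · Doses – single 20 µM dose · Schedule – reaction 50 min, room temperature, dark · Detection – fluorescence intensity of OMFP turnover product · Evaluation – percent inhibition versus substrate-only and uninhibited controls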
STEP inh: blocks human striatal-enriched tyrosine phosphatase | P54829 | recombinant STEP, OMFP fluorogenic substrate, fluorescence | inhibition, % at 20 µM | actives 0.25% (n = 360,000) | AID 588621;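 active = inhibition at 20 µM, scaled per plate between control wells, above about 37%, limit read from the data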
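Material: STEP (striatal-enriched tyrosine phosphatase) enzyme, cell-free; Compound dosing: 20 µM single dose in 1% DMSO; Technique: fluorescence read at 480 nm ex / 540 nm em; Times: reaction 20 min, ambient temperature; Medium: 50 mM Bis-Tris pH 6.0 with 2.5 mM DTT and 0.005% Tween 20; Also added: OMFP at 25 µM.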
SUMO1-SIM PPI: SUMO1-SIM interaction modulation | P63165 | SUMO1 binding to a labelled peptide, TR-FRET, 1 h | inhibition, % at 20 µM | actives 0.33% (n = 360,000); in the data active = inhibition above about 37%
Target sequence (P63165 whole entry, looked up): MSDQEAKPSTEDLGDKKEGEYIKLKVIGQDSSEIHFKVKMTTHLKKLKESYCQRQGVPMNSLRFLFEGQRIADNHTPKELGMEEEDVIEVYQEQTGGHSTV
CASP6 VEID inh: caspase-6 (human) enzyme inhibition; inhibition, % at 12.5 µM; AID 686996; P55212; actives 0.53% (n = 350,000); purified caspase-6, Z-VEID-R110 cleavage fluorescence;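 active = mean inhibition across replicates at least about 35%, with every replicate also reaching that limit, limit read from the data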
Target sequence (P55212 24-179 limits assumed): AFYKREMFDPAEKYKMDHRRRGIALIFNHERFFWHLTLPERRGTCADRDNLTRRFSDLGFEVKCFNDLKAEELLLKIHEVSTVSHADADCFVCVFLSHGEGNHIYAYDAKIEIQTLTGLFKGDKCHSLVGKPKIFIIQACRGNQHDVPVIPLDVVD
Target sequence (P55212 194-293 limits assumed): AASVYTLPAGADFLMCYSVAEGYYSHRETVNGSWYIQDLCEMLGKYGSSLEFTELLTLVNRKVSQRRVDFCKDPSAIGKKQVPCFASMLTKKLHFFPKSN
DNMT1 block: blocks human DNA methyltransferase DNMT1. inhibition (reported as % activation of signal), % at 10 µM. actives 0.83% (n = 360,000). DNMT1 molecular beacon, Hinp1I cleavage, fluorescence; in the data active = inhibition above about 50%
Numbers stand for hits.

Results for O=C(NCc1ccco1)c1ccc(Cn2cc([N+](=O)[O-])cn2)o1 ?
Scp-1 inhibitor: inactive; LMPTP block: inactive; STEP inh: inactive; SUMO1-SIM PPI: inactive; DNMT1 block: inactive

What do the screens show for `CC(Oc1ccccc1)C(=O)Nc1cccc(NC(=O)c2ccco2)c1` (stereo unspecified)?
Scp-1 inhibitor: inactive; LMPTP block: inactive; STEP inh: inactive; SUMO1-SIM PPI: inactive; CASP6 VEID inh: 39; DNMT1 block: inactive

How did CCc1nccn1S(=O)(=O)c1cc(Br)ccc1OC do in these assays?
Scp-1 inhibitor: inactive; LMPTP block: inactive; STEP inh: inactive; SUMO1-SIM PPI: inactive; DNMT1 block: inactive

How did CC(NC(=O)C1CCN(S(=O)(=O)c2ccc3nc4c(c(C(=O)O)c3c2)CCCC4)CC1)c1ccccc1 (stereo unspecified) do in these assays?
Scp-1 inhibitor: inactive; LMPTP block: inactive; STEP inh: inactive; SUMO1-SIM PPI: inactive; CASP6 VEID inh: 52; DNMT1 block: inactive

What do the screens show for `CC(=O)NCCNc1nc(NCc2ccccc2)nc2ccsc12`?
LMPTP block: inactive; STEP inh: inactive; SUMO1-SIM PPI: inactive; CASP6 VEID inh: inactive; DNMT1 block: inactive

What do the screens show for `CCN(C(=O)CSc1nnc(Nc2ccccc2C)s1)C1CCS(=O)(=O)C1` (stereo unspecified)?
Scp-1 inhibitor: inactive; LMPTP block: inactive; STEP inh: inactive; SUMO1-SIM PPI: inactive; CASP6 VEID inh: inactive; DNMT1 block: inactive

Results for O=C(CSc1nnc(-c2ccco2)c(-c2ccco2)n1)Nc1ccccc1 ?
Scp-1 inhibitor: 58; LMPTP block: 53; STEP inh: inactive; SUMO1-SIM PPI: 77; DNMT1 block: 118

How did O=C(OCC(=O)N1N=C(c2ccc(Cl)cc2)CC1c1ccco1)c1cncc(Br)c1 (stereo unspecified) do in these assays?
Scp-1 inhibitor: inactive; LMPTP block: inactive; STEP inh: inactive; SUMO1-SIM PPI: inactive; CASP6 VEID inh: 41.3; DNMT1 block: inactive

How did Cc1noc(C)c1NC(=O)N(C)C[C@@H]1Oc2ccc(NC(=O)Nc3ccc(C(F)(F)F)cc3)cc2CC(=O)N([C@H](C)CO)C[C@H]1C do in these assays?
CASP6 VEID inh: inactive

Results for CCc1ccc2nc3nc(C)cc(C)c3c(N)c2c1 ?
Scp-1 inhibitor: inactive; LMPTP block: inactive; STEP inh: inactive; SUMO1-SIM PPI: inactive; CASP6 VEID inh: inactive; DNMT1 block: inactive

How did Cc1ccc(-n2cc(C(=O)c3ccc(N4CCN(C)CC4)cc3)nn2)cc1Cl do in these assays?
Scp-1 inhibitor: inactive; LMPTP block: inactive; STEP inh: inactive; SUMO1-SIM PPI: inactive; CASP6 VEID inh: inactive; DNMT1 block: inactive

Results for O=C(Nc1ccc(F)c(F)c1)C1CCN(S(=O)(=O)c2cccc3nonc23)CC1 ?
Scp-1 inhibitor: inactive; LMPTP block: inactive; STEP inh: inactive; SUMO1-SIM PPI: inactive; CASP6 VEID inh: inactive; DNMT1 block: inactive

Results for Cc1cccc(NC2=C(NCCO)C(=O)c3ccccc3C2=O)c1 ?
Scp-1 inhibitor: inactive; LMPTP block: inactive; STEP inh: inactive; SUMO1-SIM PPI: inactive; CASP6 VEID inh: 92; DNMT1 block: inactive

Results for N=c1c(C(=O)NCc2ccco2)cc2c(=O)n3ccccc3nc2n1Cc1ccccc1 ?
Scp-1 inhibitor: inactive; LMPTP block: 58.9; STEP inh: inactive; SUMO1-SIM PPI: inactive; DNMT1 block: 75.5

Results for CN(C)c1ccc(-c2[nH][nH]c(=O)c2NC(=O)c2ccccn2)cc1 ?
LMPTP block: inactive; STEP inh: inactive; SUMO1-SIM PPI: inactive; CASP6 VEID inh: 99; DNMT1 block: inactive

How did CCCCCN(C(=O)CCC(=O)OC(C)C(=O)NC1CCCCC1)c1c(N)n(CCCC)c(=O)[nH]c1=O (stereo unspecified) do in these assays?
Scp-1 inhibitor: inactive; LMPTP block: inactive; STEP inh: inactive; SUMO1-SIM PPI: inactive; CASP6 VEID inh: 43; DNMT1 block: inactive

How did OC[C@H]1[C@H](c2ccc(-c3ccc(F)cc3)cc2)[C@H]2CN(Cc3cccnc3)CCCCN21 do in these assays?
CASP6 VEID inh: inactive

How did Oc1c(Cl)c(Cl)c2ncccc2c1Cl do in these assays?
Scp-1 inhibitor: inactive; LMPTP block: inactive; STEP inh: inactive; SUMO1-SIM PPI: inactive; CASP6 VEID inh: inactive; DNMT1 block: inactive

What do the screens show for `O=C1NC(=O)/C(=C/c2ccc(-c3cccc([N+](=O)[O-])c3)o2)S1`?
Scp-1 inhibitor: inactive; LMPTP block: inactive; STEP inh: inactive; SUMO1-SIM PPI: 55.4; CASP6 VEID inh: inactive; DNMT1 block: inactive

How did CCOC(=O)c1ccc(-c2ccc(/C=N/NC(=O)CN(c3ccccc3Cl)S(C)(=O)=O)o2)cc1 do in these assays?
Scp-1 inhibitor: inactive; LMPTP block: inactive; STEP inh: inactive; SUMO1-SIM PPI: inactive; DNMT1 block: inactive

What do the screens show for `O=C(/C=C/c1ccc(Br)cc1)c1ccco1`?
Scp-1 inhibitor: inactive; LMPTP block: inactive; STEP inh: inactive; SUMO1-SIM PPI: inactive; CASP6 VEID inh: inactive; DNMT1 block: inactive

Results for Cc1ccc2nc3c(cc(C(=O)NCc4ccccc4)c(=N)n3CCCn3ccnc3)c(=O)n2c1 ?
Scp-1 inhibitor: inactive; LMPTP block: 56.6; STEP inh: inactive; SUMO1-SIM PPI: inactive; CASP6 VEID inh: inactive; DNMT1 block: inactive

How did OC[C@H]1[C@H](c2ccc(-c3ccc(F)cc3)cc2)[C@@H]2CN(Cc3cccnc3)CCCCN12 do in these assays?
CASP6 VEID inh: 60

What do the screens show for `O=C(Nc1ccc(F)cc1)N1CCN(C(=O)C2CCCO2)CC1` (stereo unspecified)?
Scp-1 inhibitor: inactive; LMPTP block: inactive; STEP inh: inactive; SUMO1-SIM PPI: inactive; CASP6 VEID inh: 82; DNMT1 block: inactive

Results for COc1ccc2cc1Oc1ccc(cc1)CC1c3c(cc(OC)c4c3Oc3cc5c(cc3O4)CCNC5C2)CCN1C (stereo unspecified) ?
Scp-1 inhibitor: inactive; LMPTP block: 77; STEP inh: inactive; SUMO1-SIM PPI: inactive; DNMT1 block: inactive

Results for CC(Nc1nc(N2CCNCC2)nc2ccccc12)c1ccccc1 (stereo unspecified) ?
Scp-1 inhibitor: inactive; LMPTP block: 85; STEP inh: inactive; SUMO1-SIM PPI: inactive; CASP6 VEID inh: inactive; DNMT1 block: inactive

What do the screens show for `O=C(c1ccc(CSc2nc3ccncc3[nH]2)cc1)N1CCN(c2cccc(Cl)c2)CC1`?
Scp-1 inhibitor: inactive; LMPTP block: 66; STEP inh: inactive; SUMO1-SIM PPI: inactive; CASP6 VEID inh: inactive; DNMT1 block: inactive

What do the screens show for `O=C1Nc2ccccc2CCc2ccccc21`?
Scp-1 inhibitor: inactive; LMPTP block: inactive; STEP inh: inactive; SUMO1-SIM PPI: inactive; CASP6 VEID inh: inactive; DNMT1 block: inactive

Results for COc1cc2c(ccc3cc(OC)c(OC)c(O)c32)cc1O ?
Scp-1 inhibitor: 69; LMPTP block: 62; STEP inh: 53; SUMO1-SIM PPI: inactive; CASP6 VEID inh: 86; DNMT1 block: 85
